Read-outs that look alike come from different tables or passages of the source.
Columns and labels:
[1] = test system: HT-29 colon cancer xenografts; assay: Tumor growth assay, HT-29 xenograft; type: in vivo, BALB/c nude mice; details: dosing from day 7, sacrificed day 28, n = 6
How it was run: (§1)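 Female BALB/c nude mice, 4–5 weeks old and housed SPF, were implanted s.c. in the right flank with BGC-823 or HT-29 cells. At 100 mm3 tumours, mice were randomised into 7 groups. Arms were PBS, reference agents (80 mg/kg/7d; 5 mg/kg/7d) and test peptides at 5 mg/kg daily or every 4 days. Body weight and tumour volume were tracked; tumours were weighed at sacrifice; n = 6, mean ± SD.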

[2] = test system: BGC-823 gastric cancer xenografts; assay: Tumor growth assay, BGC-823 xenograft; type: in vivo, BALB/c nude mice; details: dosing from day 7, sacrificed day 28, n = 6
How it was run: as §1

[3] = in rabbits, estimated; cited from earlier work
[4] = in mice; cited from earlier work
[5] = in rats; cited from earlier work
[6] = in humans; cited from earlier work
[7] = test system: zebrafish embryo subintestinal vessels (SIVs); assay: Zebrafish angiogenesis model; type: in vivo; details: yolk sac microinjection at 2 dpf, read at 3 dpf, 10 zebrafish per group analysed
How it was run: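 Transgenic zebrafish received test peptide by yolk-sac microinjection at 2 dpf, 30 embryos per group, with a positive control included. After a further 24 h, 10 embryos per group were randomly chosen. Fluorescent subintestinal vessels were imaged and SIV area was quantified by image analysis (mean ± SD, three to four independent experiments).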

O=P1(N(CCCl)CCCl)NCCCO1 (stereo not drawn) [CTX, Cyclophosphamide]
inhibition rate on HT-29 xenograft ([1]; 80 mg/kg/7d, positive group): 78.02% | inhibition rate on BGC-823 xenografts ([2]; 80 mg/kg/7d, positive group): 65.9%

Albumin
half-life [3]: 5.55 days | half-life [4]: 1.0 days | half-life [5]: 1.9 days | half-life [6]: 19 days

Avastin: recombinant humanized monoclonal IgG1 antibody against VEGF-A
inhibition rate on HT-29 xenograft ([1]; 5 mg/kg/7d): 77.91% | angiogenesis of SIV plexus in zebrafish embryos (SIV area) [7]: inhibited the angiogenesis of SIV plexus | inhibition rate on BGC-823 xenografts ([2]; 5 mg/kg/7d): 79.54%
